Reference: ChEMBL document CHEMBL3124924, “Bifunctional ethyl 2-amino-4-methylthiazole-5-carboxylate derivatives: synthesis and in vitro biological evaluation as antimicrobial and anticancer agents” (2014)
≈ marks a conversion by molar mass, not a printed value. Calls of active or inactive are those of the source. The calls are words filed in the database; no cut-off is given here.

Legend:
[1] = system: Candida albicans; experiment: Antifungal activity against Candida albicans ATCC 10231 assessed as growth inhibition at 1 mg/mL after 48 hrs by agar-cup diffusion method; type: functional; settings: ATCC 10231, 48 h, read-out: DIZ
Summary of the method: (§1)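 Agar-cup diffusion: 1 mL of 6 h broth culture seeded per 100 mL molten sterile agar at 45 °C and poured into plates. 8 mm cups cut, each filled with 0.1 mL of 1 mg/mL test solution. Incubated 37 °C for 24 h, 48 h for C. albicans. DMSO control per organism. Inhibition zone diameter in mm, mean of three measurements.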

[2] = system: Escherichia coli; experiment: Antibacterial activity against Escherichia coli ATCC 25922 assessed as growth inhibition at 1 mg/mL after 24 hrs by agar-cup diffusion method; type: functional; settings: ATCC 25922, 24 h, read-out: DIZ; summary of the method: as §1
[3] = system: Bacillus spizizenii; experiment: Antibacterial activity against Bacillus subtilis ATCC 6633 assessed as growth inhibition at 1 mg/mL after 24 hrs by agar-cup diffusion method; type: functional; settings: ATCC 6633, 24 h, read-out: DIZ; summary of the method: as §1
[4] = system: Aspergillus niger; experiment: Antifungal activity against Aspergillus niger assessed as growth inhibition at 1 mg/mL after 24 hrs by agar-cup diffusion method; type: functional, organism-based; summary of the method: as §1
[5] = system: Candida albicans; experiment: Fungicidal activity against Candida albicans ATCC 10231 after 18 hrs; type: functional; settings: ATCC 10231, 18 h
Summary of the method: (§2)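 Continuation of the broth-dilution MIC test. A loopful from each tube without visible growth spread on a quarter of a Mueller-Hinton agar plate and incubated 18 h. Lowest concentration giving no growth on subculture taken as the MBC.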

[6] = system: Candida albicans; experiment: Antifungal activity against Candida albicans ATCC 10231 assessed as growth inhibition after 48 hrs by two-fold serial dilution assay; type: functional; settings: ATCC 10231, 48 h
Summary of the method: (§3)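 Twofold serial broth dilution run on compounds giving inhibition zones of 13 mm or more. Organisms pre-grown in suitable broth at 37 °C, 24 h for bacteria and 48 h for fungi. Dilution series 200, 100, 50, 25, 12.5, 6.25. Each 5 mL tube inoculated with 0.1 mL and incubated 37 °C for 48 h. Tubes scored for presence or absence of growth.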

[7] = system: Escherichia coli; experiment: Bactericidal activity against Escherichia coli ATCC 25922 after 18 hrs; type: functional; settings: ATCC 25922, 18 h; summary of the method: as §2
[8] = system: Escherichia coli; experiment: Antibacterial activity against Escherichia coli ATCC 25922 assessed as growth inhibition after 48 hrs by two-fold serial dilution assay; type: functional; settings: ATCC 25922, 48 h; summary of the method: as §3
[9] = system: Bacillus spizizenii; experiment: Bactericidal activity against Bacillus subtilis ATCC 6633 after 18 hrs; type: functional; settings: ATCC 6633, 18 h; summary of the method: as §2
[10] = system: Bacillus spizizenii; experiment: Antibacterial activity against Bacillus subtilis ATCC 6633 assessed as growth inhibition after 48 hrs by two-fold serial dilution assay; type: functional; settings: ATCC 6633, 48 h; summary of the method: as §3
[11] = system: Staphylococcus aureus; experiment: Bactericidal activity against Staphylococcus aureus ATCC 6538 after 18 hrs; type: functional; settings: ATCC 6538, 18 h; summary of the method: as §2
[12] = system: Staphylococcus aureus; experiment: Antibacterial activity against Staphylococcus aureus ATCC 6538 assessed as growth inhibition after 48 hrs by two-fold serial dilution assay; type: functional; settings: ATCC 6538, 48 h; summary of the method: as §3
[13] = system: Staphylococcus aureus; experiment: Antibacterial activity against Staphylococcus aureus ATCC 6538 assessed as growth inhibition at 1 mg/mL after 24 hrs by agar-cup diffusion method; type: functional; settings: ATCC 6538, 24 h, read-out: DIZ; summary of the method: as §1
[14] = system: Pseudomonas aeruginosa; experiment: Antibacterial activity against Pseudomonas aeruginosa ATCC 27853 assessed as growth inhibition at 1 mg/mL after 24 hrs by agar-cup diffusion method; type: functional; settings: ATCC 27853, 24 h, read-out: DIZ; summary of the method: as §1
[15] = system: Pseudomonas aeruginosa; experiment: Bactericidal activity against Pseudomonas aeruginosa ATCC 27853 after 18 hrs; type: functional; settings: ATCC 27853, 18 h; summary of the method: as §2
[16] = system: Pseudomonas aeruginosa; experiment: Antibacterial activity against Pseudomonas aeruginosa ATCC 27853 assessed as growth inhibition after 48 hrs by two-fold serial dilution assay; type: functional; settings: ATCC 27853, 48 h; summary of the method: as §3

SMILES | zone of inhibition at 1000 µg/mL [1] | zone of inhibition at 1000 µg/mL [2] | zone of inhibition at 1000 µg/mL [3] | growth inhibition (GI) [4] | MFC [5] | MIC [6] | MBC [7] | MIC [8] | MBC [9] | MIC [10] | MBC [11] | MIC [12] | zone of inhibition at 1000 µg/mL [13] | zone of inhibition at 1000 µg/mL [14] | MBC [15] | MIC [16]
CCOC(=O)c1sc(NC(=O)C(F)(F)F)nc1C | > 13 mm | > 13 mm | > 13 mm | inactive | 100 µg/mL (≈ 354 µM) | 100 µg/mL (≈ 354 µM) | 100 µg/mL (≈ 354 µM) | 100 µg/mL (≈ 354 µM) | 100 µg/mL (≈ 354 µM) | 100 µg/mL (≈ 354 µM) | 100 µg/mL (≈ 354 µM) | 100 µg/mL (≈ 354 µM) | > 13 mm | > 13 mm |  | 
Cc1ccc(NC(=S)Nc2nc(C)c(C(=O)NN)s2)cc1 | > 13 mm | > 13 mm | > 13 mm | inactive | 100 µg/mL (≈ 311 µM) | 100 µg/mL (≈ 311 µM) | 100 µg/mL (≈ 311 µM) | 100 µg/mL (≈ 311 µM) | 50 µg/mL (≈ 156 µM) | 50 µg/mL (≈ 156 µM) | 25 µg/mL (≈ 77.8 µM) | 25 µg/mL (≈ 77.8 µM) | > 13 mm | > 13 mm | 100 µg/mL (≈ 311 µM) | 50 µg/mL (≈ 156 µM)
CCOC(=O)c1sc(NC(=O)CN2CCOCC2)nc1C | > 13 mm | > 13 mm | > 13 mm | inactive | 100 µg/mL (≈ 319 µM) | 100 µg/mL (≈ 319 µM) |  |  | 100 µg/mL (≈ 319 µM) | 100 µg/mL (≈ 319 µM) | 50 µg/mL (≈ 160 µM) | 50 µg/mL (≈ 160 µM) | > 13 mm | > 13 mm |  | 
